Results: PMC12780499 (Zoological Research, 2025)
Where a name gives a salt, the structure may show the parent alone.

Legend:
MRSA (strain 33564) [1] = assay: Time-kill kinetics; assay type: cell-based, methicillin-resistant Staphylococcus aureus; conditions: gentamicin 20 μmol/L; 1×10^7 CFU/mL, RPMI 1640 + 10% FBS, 37°C
Summary of the method: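 Bacteria adjusted to 1×10^7 CFU/mL in RPMI 1640 with 10% FBS. Incubated at 37°C, 200 rpm. Sampled every 30 min from 0 to 360 min, serially diluted in saline, plated on Mueller-Hinton agar, counted after 24 h at 37°C. Plotted as log₁₀ CFU/mL versus time.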

MRSA (strain 33564) [2] = assay: Membrane depolarization, DiSC3; assay type: cell-based, methicillin-resistant Staphylococcus aureus; conditions: 30 min observation
Summary of the method: (§1)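 Cells grown in Mueller-Hinton broth to OD600 0.5, pelleted (3500 r/min, 5 min, 4°C), washed twice in 5 mM HEPES pH 7.4 with 20 mM glucose. Adjusted to OD600 0.05 and loaded 30 min at room temperature with DiSC₃(5) (2 µmol/L final). KCl added (100 mmol/L final). After baseline reading (ex 622/em 670 nm), test compound added at 1, 2, 4 or 8 µmol/L; read continuously for 30 min.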

[3] = tested on: K. pneumoniae (strain 9409); assay: Membrane depolarization, DiSC3; assay type: cell-based, Klebsiella pneumoniae; conditions: 30 min observation
Summary of the method: as §1

[4] = tested on: MRSA-infected RAW264.7 macrophages; assay: Intracellular antibacterial activity; assay type: cell-based; conditions: vancomycin 20 μmol/L, 2 h; MOI 10:1

SMILES	time to eradicate all viable cells (MRSA (strain 33564) [1])	DiSC3(5) fluorescence (membrane potential) (MRSA (strain 33564) [2])	DiSC3(5) fluorescence (membrane potential) [3]	intracellular bacterial burden [4]
CNC(C)C1CCC(N)C(OC2C(N)CC(N)C(OC3OCC(C)(O)C(NC)C3O)C2O)O1 (stereo not shown) [Gentamicin, gentamicin sulfate]	over 360 min	maintained baseline fluorescence	maintained baseline fluorescence	
CN[C@H](CC(C)C)C(=O)N[C@H]1C(=O)N[C@@H](CC(N)=O)C(=O)N[C@H]2C(=O)N[C@H]3C(=O)N[C@H](C(=O)N[C@H](C(=O)O)c4cc(O)cc(O)c4-c4cc3ccc4O)[C@H](O)c3ccc(c(Cl)c3)Oc3cc2cc(c3O[C@@H]2O[C@H](CO)[C@@H](O)[C@H](O)[C@H]2O[C@H]2C[C@](C)(N)[C@H](O)[C@H](C)O2)Oc2ccc(cc2Cl)[C@H]1O [Vancomycin, vancomycin sulfate]				approximately 1.5×10^5 CFU/mL
